The list is not random: actives were taken first. Their share in the collection is about 2.2%.
697 NFkB inh = inhibitors of the PMA/ionomycin-induced NF-kB reporter in 697 B cells; 697 B-cell NF-kB luciferase reporter, 16 h; inhibition, % at 4 µM; 0.33% of 330,000 active; AID 435022; in the data active means inhibition above about 35%
Jurkat NFkB inh = inhibitors of the PMA/ionomycin-induced NF-kB reporter in Jurkat cells | PMA/ionomycin-induced NF-kB luciferase reporter, luminescence | inhibition, % at 4 µM | 0.53% of 330,000 active | AID 435003; in the data active means inhibition above about 50%
NR2E3 ag-1 = agonists of human nuclear receptor NR2E3; Q9Y5X4; GST-NR2E3/biotin-RetCOR TR-FRET, 1536-well; inhibition of corepressor binding, % at 4.78 µM; 0.12% of 320,000 active; AID 2300;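 active means percent inhibition above the cutoff of mean plus 3 SD of all tested compounds, set per screening campaign, cut at about 20% in these data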
Target sequence (Q9Y5X4 whole entry, looked up): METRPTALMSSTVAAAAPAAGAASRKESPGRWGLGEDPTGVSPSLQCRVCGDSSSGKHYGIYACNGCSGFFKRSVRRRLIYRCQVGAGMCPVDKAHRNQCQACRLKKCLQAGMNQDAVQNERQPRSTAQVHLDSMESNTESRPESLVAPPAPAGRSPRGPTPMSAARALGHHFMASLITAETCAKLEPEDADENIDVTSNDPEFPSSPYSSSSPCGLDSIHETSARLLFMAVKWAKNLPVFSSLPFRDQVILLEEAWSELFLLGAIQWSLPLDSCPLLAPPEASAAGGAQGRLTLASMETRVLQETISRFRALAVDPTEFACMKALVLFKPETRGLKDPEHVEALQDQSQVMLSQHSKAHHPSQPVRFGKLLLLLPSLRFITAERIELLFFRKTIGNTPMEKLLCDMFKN
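system = GST-tagged NR2E3 plus biotinylated RetCOR corepressor | input = 1.35 nM GST-NR2E3 | also added = 7 nM biotin-RetCOR | schedule = 5 h incubation at 4 °C | measured by = TR-FRET with europium anti-GST and streptavidin-D2, 340 nm excitation | read-out = percent loss of FRET ratio relative to control wells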
FGF22 binding = shifts melting point of recombinant human FGF22; 1.5% of 340,000 active; AID 651658; recombinant FGF22 thermal shift, SYPRO orange fluorescence; percent of sucrose octasulfate shift, DMSO zero; activity (Tm shift, normalised), % at 9.99 µM;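 active means mean Tm shift, scaled 0 neutral to 100 positive control, at about 1.3% or above, every replicate too, limit read from the data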
miR122 inh = miR-122 inhibition in Huh7 cells; Huh7 miR-122 Renilla luciferase sensor, 48 h; neutral wells = 0, positive control = 100; activation (reporter increase), % at 12.5 µM; 0.3% of 340,000 active;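 active means mean replicate activation score at least 90 and every replicate individually at or above 90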;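 further: higher luciferase means less miR-122 activity so hits act as miR-122 inhibitors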
NR2E3 ag-2 = human photoreceptor-specific nuclear receptor agonism. 0.35% of 360,000 active. CHO-S Gal4-NCOR/VP16-NR2E3 two-hybrid, luciferase. Q9Y5X4. inhibition of corepressor binding, % at 3.98 µM;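 active means inhibition above the mean of all tested compounds plus 3 SD, cut at about 70% in these data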;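 further: higher means lower luciferase signal from less NR2E3 corepressor binding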
NR2E3 ag confirm = confirmation of human NR2E3 agonists | shares compounds with NR2E3 ag-2 | CHO-S mammalian two-hybrid NR2E3-NCOR, luciferase luminescence | inhibition, % at 3.98 µM | 51% of 2,300 active | AID 624378;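 active means average inhibition above a cutoff equal to the mean inhibition of all tested compounds plus one SD, cut at about 70% in these data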
GAL4-VP16 luc = counter-screen for NR2E3 agonists: GAL4-VP16 reporter inhibitors; CHO-S GAL4-VP16 luciferase reporter, luminescence; inhibition, % at 3.98 µM; shares compounds with NR2E3 ag-2; 29% of 2,300 active;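 active means mean inhibition above a cutoff equal to the average over all tested compounds plus one standard deviation, cut at about 70% in these data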;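 further: luciferase from a UAS reporter driven by GAL4-VP16 transactivation; higher means less reporter light so more repression of VP16 activity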
Hits are given with their value; 0 = inactive; ? = inconclusive; - = no result shown.

SMILES | 697 NFkB inh | Jurkat NFkB inh | NR2E3 ag-1 | FGF22 binding | miR122 inh | NR2E3 ag-2 | NR2E3 ag confirm | GAL4-VP16 luc
CC1OC2CC(=O)OC2C2=C1C(=O)c1c(O)cccc1C2=O (centres undefined) | - | - | - | 0 | 0 | 101.4 | 97.7 | 97.5
COc1ccc(CN(C)C[C@@H]2OCCCC[C@H](C)Oc3ccc(NS(=O)(=O)c4ccc(OC)cc4)cc3C(=O)N([C@@H](C)CO)C[C@H]2C)cc1 | - | - | - | 0 | - | - | - | -
CCCNC(=O)C[C@H]1CC[C@H]2[C@@H](COC[C@@H](O)CN2CC2CCCCC2)O1 | - | - | - | 0 | 0 | - | - | -
CCOC(=O)C1CCN(CC(C)(C)NS(=O)(=O)c2ccc(C)cc2)CC1 | 0 | 0 | 0 | 0 | 0 | 0 | - | -
C[C@@H]1CN([C@H](C)CO)C(=O)c2cc(-c3cccnc3)cnc2O[C@@H]1CN(C)C(=O)Nc1ccccc1 | - | - | - | 0 | 0 | - | - | -
CCCCC[C@@H]1C=C(C(=O)O)[C@H](c2ccc(CC)cc2)N1S(=O)(=O)c1ccc(C)cc1 | 0 | 0 | - | 0 | 0 | 0 | 0 | 0
c1cc2c(cc1-c1cnc3n1CCC3)OCCO2 | 0 | 0 | 0 | 0 | - | 0 | 0 | 0
COCCSc1ccccc1C(=O)N1CCN(c2ccccc2)CC1 | 0 | 0 | 0 | 0 | 0 | 0 | - | -
Nc1nc2c(nnn2C2CC(O)C(CO)O2)c(=O)[nH]1 (centres undefined) | - | - | - | 0 | 0 | 0 | 0 | 0
N#CC(C(=S)Nc1ccccc1)c1nc2ccccc2[nH]1 (centres undefined) | 0 | 0 | 0 | 0 | ? | 77.9 | 0 | 0
Cc1ccc(OCC(=O)c2cc(C)n(Cc3cccs3)c2C)c([N+](=O)[O-])n1 | 0 | 0 | 0 | 0 | 0 | 84 | 93 | 88
O=C(Nc1ccc(OC(F)(F)C(F)F)c(NC(=O)c2ccc(F)cc2)c1)c1ccc(F)cc1 | 0 | 0 | 0 | - | 0 | 0 | - | -
O=C(N/N=C/C(Cl)=C/c1ccc([N+](=O)[O-])cc1)C(=O)Nc1ccccc1C(=O)O | 0 | 0 | 0 | 0 | 0 | 0 | - | -
COc1ccc(/C=N/N=C2\CC3CCC2(C)C3(C)C)cc1O (centres undefined) | 0 | 0 | 0 | - | 0 | 74 | 0 | 0
CO/N=C/c1ccc(N2CCN(C(=O)c3ccc(Cl)cc3Cl)CC2)c([N+](=O)[O-])c1 | 0 | 0 | 0 | - | 0 | 76 | 91 | 76
CC(=O)N(C)C[C@H]1[C@H](c2ccc(-c3ccccc3F)cc2)[C@@H](CO)N1C(C)=O | - | - | - | 0 | 0 | - | - | -
CCCCCc1ccc(CC(=O)Nn2c(C)nc3ccccc3c2=O)cc1 | 0 | 0 | 0 | - | - | 0 | 76 | 0
NNC(=O)c1cc(-c2cccs2)nc2ccccc12 | 0 | 0 | 0 | 0 | - | 0 | - | -
C[C@@H]1CN([C@H](C)CO)S(=O)(=O)c2ccc(-c3cccc(F)c3)cc2O[C@H]1CN(C)S(C)(=O)=O | - | - | - | 0 | 0 | - | - | -
COc1ccc(CCNc2nc(-c3ccccn3)cs2)cc1OC | 0 | 0 | 0 | 0 | 0 | 0 | 0 | 0
COC(=O)c1ccc(N/C=C\C(=O)c2ccc3c(c2)OCO3)cc1 | 0 | 0 | 0 | 0 | - | 0 | - | -
CC(C)COC(=O)NCCOC(=O)Nc1cccc(Cl)c1 | 0 | 0 | 0 | - | 0 | 73 | 89 | 72
CC(=O)NC(c1ccc(Cl)cc1Cl)c1ccc2cccnc2c1O (centres undefined) | 0 | 0 | - | 0 | - | 0 | - | -
Cn1c2ccccc2c(=O)c2ccc(C#CC3(O)CCCCC3)cc21 | 0 | 0 | 0 | 0 | 0 | 0 | 0 | 0
COCCCC1CCN(C(=O)c2cc(COc3ccc(C)nc3)on2)CC1 | 0 | 0 | 0 | 0 | 0 | 0 | 0 | 0
CC(=O)c1ccc(NC(=O)Nc2ccc([N+](=O)[O-])cc2)cc1 | 0 | 0 | 0 | 0 | - | 0 | - | -

Screening data deposited in PubChem BioAssay by several laboratories.
